Test results as given in ChEMBL document CHEMBL3124839, “Polyamine transport inhibitors: design, synthesis, and combination therapies with difluoromethylornithine” (J Med Chem, 2014).
Activity calls are given as the source filed them. No cut-off for these calls is given here.

Legend:
[1] = Inhibition of polyamine transport system-mediated [3H]-spermidine uptake in DFMO-treated human L3.6PL cells after 48 hrs in presence of spermidine and aminoguanidine
[2] = Cytotoxicity against human L3.6PL cells assessed as cell viability at 0.1 uM after 48 hrs by MTS assay in presence of aminoguanidine relative to control; assay type: cell-based; conditions: read-out: Activity
Outline: (§1)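 L3.6pl cells plated at 5000 cells/mL and pretreated 24 h with 250 μM aminoguanidine. Exposed to compound for 48 h at 37 °C. Growth read by MTS absorbance at 490 nm relative to untreated control.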

CHO = test: Cytotoxicity against CHO cells assessed as growth inhibition after 48 hrs by MTS assay in presence of aminoguanidine; assay type: cell-based, Cricetulus griseus; conditions: for IC50: Cricetulus griseus, CHO; for IC10: chinese hamster, cho
Outline: (§2)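 CHO and transport-deficient CHO-MG* cells (CHO-MG* medium with 2 μg/mL L-proline) plated at 10 000 cells/mL and pretreated 24 h with 1 mM aminoguanidine. Compound in PBS added after overnight incubation, then 48 h at 37 °C, 5% CO2. Growth read by MTS formazan absorbance at 490 nm against untreated control.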

[3] = Selectivity ratio of IC50 for polyamine transport-deficient CHO-MG cells to IC50 for CHO cells; assay type: ADME, cell-based, Cricetulus griseus; conditions: chinese hamster, polyamine transport-deficient CHO-MG cells and CHO cells; read-out: Ratio IC50
CHO-MG = test: Cytotoxicity against polyamine transport-deficient CHO-MG cells assessed as growth inhibition after 48 hrs by MTS assay in presence of aminoguanidine; assay type: ADME, cell-based; conditions: Cricetulus griseus; outline: as §2
Homo sapiens [4] = organism: Homo sapiens; test: Inhibition of polyamine transport system-mediated [3H]-spermidine uptake in DFMO-treated human L3.6PL cells at IC10 after 48 hrs in presence of aminoguanidine
[5] = Cytotoxicity against human L3.6PL cells assessed as growth inhibition after 48 hrs by MTS assay in presence of aminoguanidine; assay type: cell-based; conditions: for IC50: Homo sapiens, L3.6pl; for IC10: human, l3.6pl
[6] = Cytotoxicity against human L3.6PL cells assessed as cell viability at 0.01 uM after 48 hrs by MTS assay in presence of aminoguanidine relative to control; assay type: cell-based; conditions: read-out: Activity; outline: as §1
Homo sapiens [7] = organism: Homo sapiens; test: Inhibition of polyamine transport system-mediated [3H]-spermidine uptake in DFMO-treated human L3.6PL cells after 48 hrs in presence of putrescine and aminoguanidine
[8] = Cytotoxicity against human L3.6PL cells assessed as growth inhibition after 48 hrs by MTS assay; assay type: cell-based
[9] = Inhibition of polyamine transport system-mediated [3H]-spermidine uptake in DFMO-treated CHO cells after 48 hrs in presence of spermidine and aminoguanidine; conditions: Cricetulus griseus
[10] = Competitive inhibition of polyamine transport system-mediated [3H]-spermidine uptake in DFMO-treated human L3.6PL cells after 15 mins by Lineweaver-Burk plot analysis in presence of aminoguanidine
Outline: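 3H-spermidine uptake in L3.6pl cells in HBSS (with Ca2+/Mg2+) at 37 °C for 15 min, with 3H-Spd fixed at 1 μM and PTI at 0–3 μM. Cells were lysed in 0.1% SDS, counted by scintillation and normalized to BCA protein.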

Homo sapiens [11] = organism: Homo sapiens; test: Inhibition of polyamine transport system-mediated [3H]-spermidine uptake in DFMO-treated human L3.6PL cells after 48 hrs in presence of spermine and aminoguanidine
[12] = Cytotoxicity against DFMO-treated human L3.6PL cells assessed as growth at 7 uM after 48 hrs in presence of spermidine and aminoguanidine relative to control; assay type: functional; conditions: read-out: Activity
Outline: (§3)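 L3.6pl cells (450 000 per 6 mL medium with 10% FBS) pretreated 24 h with 250 μM aminoguanidine, then 48 h at 37 °C with DFMO 8 mM, Spd 1 μM, PTI 7 μM, alone or combined. Acid lysates dansylated with 1,7-diaminoheptane as internal standard and polyamines quantified by HPLC as nmol/mg BCA protein. Growth given relative to untreated control.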

Homo sapiens [13] = organism: Homo sapiens; test: Inhibition of polyamine transport system in human L3.6PL cells assessed as reduction in intracellular spermidine level at 7 uM after 48 hrs by HPLC analysis in presence of aminoguanidine relative to control; assay type: cell-based; outline: as §3
Homo sapiens [14] = organism: Homo sapiens; test: Inhibition of polyamine transport system in DFMO-treated human L3.6PL cells assessed as reduction in intracellular spermidine level at 7 uM after 48 hrs by HPLC analysis in presence of spermidine and aminoguanidine relative to control; assay type: cell-based; outline: as §3
Homo sapiens [15] = organism: Homo sapiens; test: Inhibition of polyamine transport system in DFMO-treated human L3.6PL cells assessed as total polyamine level at 7 uM after 48 hrs by HPLC analysis in presence of spermidine and aminoguanidine relative to control; outline: as §3
[16] = Cytotoxicity against human L3.6PL cells assessed as growth at 7 uM after 48 hrs in presence of aminoguanidine relative to control; assay type: functional; conditions: read-out: Activity; outline: as §3
Homo sapiens [17] = organism: Homo sapiens; test: Inhibition of polyamine transport system in DFMO-treated human L3.6PL cells assessed as reduction in intracellular putrescine level at 7 uM after 48 hrs by HPLC analysis in presence of spermidine and aminoguanidine; assay type: cell-based; outline: as §3
Homo sapiens [18] = organism: Homo sapiens; test: Inhibition of polyamine transport system in human L3.6PL cells assessed as reduction in intracellular spermidine level at 7 uM after 48 hrs by HPLC analysis in presence of spermidine and aminoguanidine relative to control; assay type: cell-based; outline: as §3
Homo sapiens [19] = organism: Homo sapiens; test: Inhibition of polyamine transport system in DFMO-treated human L3.6PL cells assessed as increase in spermine level at 7 uM after 48 hrs by HPLC analysis in presence of spermidine and aminoguanidine relative to control; set-up: scale not given: the % may be the effect or the level left; outline: as §3
Homo sapiens [20] = organism: Homo sapiens; test: Inhibition of polyamine transport system in human L3.6PL cells assessed as total polyamine level at 7 uM after 48 hrs by HPLC analysis in presence of aminoguanidine relative to control; assay type: cell-based; outline: as §3
Homo sapiens [21] = organism: Homo sapiens; test: Inhibition of polyamine transport system in human L3.6PL cells assessed as total polyamine level at 7 uM after 48 hrs by HPLC analysis in presence of spermidine and aminoguanidine relative to control; assay type: cell-based; outline: as §3
[22] = Cytotoxicity against human L3.6PL cells assessed as growth at 7 uM after 48 hrs in presence of spermidine and aminoguanidine relative to control; assay type: functional; conditions: read-out: Activity; outline: as §3
[23] = Homo sapiens, L3.6pl, read-out: EC50

EC50 [1]	inhibition (Homo sapiens [4])	EC50 [1, 23]	EC50 [9]	Compound	IC50 (CHO)	IC10 (CHO)	selectivity ratio [3]	IC50 (CHO-MG)	IC50 [5]	IC10 [5]	Ki [10]	also measured
Not Active	inactive			Cl.NCCCCNCCCCNCCCCNCc1cccc(CNCCCCNCCCCNCCCCN)c1	0.04 µM	0.01 µM	335	13.4 µM	7.5 µM	0.01 µM		viability at 48 h, 0.01 µM [6]: 8%
		0.77 µM	0.34 µM	Cl.NCCCCNCCCCNCc1cc(CNCCCCNCCCCN)cc(CNCCCCNCCCCN)c1	> 100 µM	10 µM		66.9 µM	> 100 µM	10 µM	0.036 µM	inhibition (Homo sapiens [7]): Active; IC50 [8]: 188 µM; inhibition (Homo sapiens [11]): Active
		1.4 µM	0.42 µM	CNCCCCNCCCCNCc1cc(CNCCCCNCCCCNC)cc(CNCCCCNCCCCNC)c1.Cl	> 100 µM	10 µM		122 µM	> 100 µM	10 µM	0.055 µM	growth at 7 µM [12]: 70%; inhibition (Homo sapiens [13]): 27%; inhibition (Homo sapiens [14]): 87%; Activity (Homo sapiens [15]): 19.9 nmol/mg; growth at 7 µM [16]: 117%; inhibition (Homo sapiens [17]): Active; IC50 [8]: 183 µM; inhibition (Homo sapiens [18]): 33%; Activity (Homo sapiens [19]): 67%; Activity (Homo sapiens [20]): 40.4 nmol/mg; Activity (Homo sapiens [21]): 37.4 nmol/mg; growth at 7 µM [22]: 88%
		89.8 µM	60 µM	Cl.NCCCCNCCCCNC(=O)c1cc(C(=O)NCCCCNCCCCN)cc(C(=O)NCCCCNCCCCN)c1	> 100 µM	> 100 µM		> 100 µM	> 100 µM	> 100 µM	0.398 µM	

The next lines start with the molecule.

Compound	EC50 [1]	inhibition (Homo sapiens [4])	EC50 [1, 23]	EC50 [9]	IC50 (CHO)	IC10 (CHO)	selectivity ratio [3]	IC50 (CHO-MG)	IC50 [5]	IC10 [5]	Ki [10]	also measured
Cl.NCCCCNCCCCNCc1cccc(CNCCCCNCCCCN)c1	Not Active	inactive			0.028 µM	0.01 µM	1070	30 µM	52.2 µM	0.1 µM		viability at 48 h, 0.1 µM [2]: 8%
NCCCCNCCCCNCc1c2ccccc2cc2ccccc12							148					
Cl.NCCCCNCCCCNCCCCNC(=O)c1cc(C(=O)NCCCCNCCCCNCCCCN)cc(C(=O)NCCCCNCCCCNCCCCN)c1	Not Active	inactive			16 µM	1 µM	4.3	69.1 µM	9.7 µM	1 µM		
Cl.NCCCNCCCCNCCCNC(=O)c1cc(C(=O)NCCCNCCCCNCCCN)cc(C(=O)NCCCNCCCCNCCCN)c1	Not Active								47.5 µM	8 µM		
Cl.NCCCC[C@H](N)C(=O)NCCCNCCCCNCCCN						> 100 µM				> 100 µM		
Cl.NCCCCNCCCCNCc1ccc(CNCCCCNCCCCN)cc1					0.027 µM	0.001 µM	727					
